Screening results (PubChem)
Only some compounds are listed: those with a hit (about 2% of all), similar ones and a draw of the others.
HNF4A DNA FP: change in binding of human HNF4A to DNA, primary screen, biochemical, fluorescence polarization, FITC-DNA; Hepatocyte nuclear factor 4-alpha (Homo sapiens), P41235; 1 h; activity change, % at 10 µM; 0.3% of 360,000 active; AID 1224865, 2016; in the data active = activity change above about 30%, passing the limit was not always enough
Rpn11 block: Rpn11 (PSMD14) deubiquitinase inhibitors, primary screen, biochemical, fluorescence polarization, uHTS; human 26S proteasome, Ub4-pepOG fluorescence polarization; 20S core pre-blocked with epoxomicin; inhibition, % at 20 µM; 0.59% of 360,000 active; AID 588493, 2011;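 active = inhibition at 20 µM, scaled to each plate's controls, above about 33%, limit read from the data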
CSN deneddyl inh: inhibitors of CSN-mediated cullin deneddylation, primary screen, biochemical, fluorescence polarization, uHTS; COP9 signalosome complex subunit 5 (Homo sapiens), Q92905; Purified CSN, SCF-Nedd8-OG deneddylation; inhibition, % at 12.5 µM; 0.38% of 360,000 active; AID 651999, 2013;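 active = pattern-corrected inhibition above about 35%, with an unprinted fluorescence ratio check between 0.5 and 1.5, limit read from the data, passing the limit was not always enough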;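 also: 0% = enzyme with substrate and 100% = substrate without enzyme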
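Detection – fluorescence polarization · System – HEK293T-derived human Csn5 enzyme · Controls – substrate-only high control, full reaction low control · Timing – 90 min, room temperature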
SENP1 FRET inh: human SENP1 catalytic domain inhibitors, primary screen, biochemical, FRET, uHTS; inhibition, % at 10 µM; recombinant SENP1 catalytic domain, CyPet-SUMO1-YPet FRET cleavage; 0.21% of 360,000 active;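 active = inhibition at least 30% at 10 µM, raw YFP signal under a set limit, fluorescence ratio 0.5 to 1.5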;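 also: 0% = enzyme with DMSO and 100% = no enzyme wells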
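material = recombinant human SENP1 catalytic domain, His6-tagged | quantity = 20 pM enzyme | reagent = 25 nM SUMO1 FRET substrate | compound dosing = 10 µM single point, 0.5% DMSO | timing = 50 min enzyme reaction, room temperature, light-protected | detection = FRET, CFP and YFP emission | control set = no-enzyme low, enzyme-DMSO high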
ATG4B inh: ATG4B protease inhibitors, primary screen, biochemical, fluorescence, uHTS | Cysteine protease ATG4B (Homo sapiens), Q9Y4P1 | ATG4B cleavage of LC3-PLA2, NBD-HPC fluorescence, 1 h | inhibition, % at 8.33 µM | 0.51% of 340,000 active | AID 504462, 2011
TPT1 inhibitor: Candida albicans TPT1 enzyme inhibitors, primary screen, biochemical, fluorescence polarization. recombinant caTPT1, FP RNA substrate dephosphorylation. inhibition, % at 5 µM. 0.81% of 300,000 active. AID 1962, 2009;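 active = inhibition above the mean of all tested compounds plus 3 SD, set per screening campaign, cut at about 24% in these data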;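 also: plate controls were DMSO alone for no effect and ferristatin control at 100 nM for full effect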
ATG4B confirm: ATG4B protease inhibitors, retest, confirmation, biochemical, fluorescence, single concentration. shares compounds with ATG4B inh. ATG4B protease fluorescent substrate cleavage assay. inhibition, % at 8.33 µM. 92% of 320 active. AID 504757, 2011; in the data active = inhibition above about 39%
PLA2 ctr: PLA2 enzyme inhibition, counter-screen for ATG4B inhibitor project, biochemical, single concentration, uHTS hits | shares compounds with ATG4B inh | purified PLA2, NBD-C6-HPC fluorescence, 45 min | inhibition, % at 8.33 µM | 66% of 1,600 active | AID 588402, 2011; in the data active = inhibition above about 50%
Rpn11 confirm: Rpn11 (PSMD14) deubiquitinase inhibitors, confirmation, biochemical, fluorescence polarization, single concentration; shares compounds with Rpn11 block; purified human 26S proteasome, Ub4-pepOG fluorescence polarization; proteasome pretreated with epoxomicin; inhibition, % at 20 µM; 29% of 1,900 active
MMP-2 counter-1: MMP-2 enzyme inhibition, confirmation, counter-screen for RPN11 inhibitor project, biochemical, fluorescence, single concentration | shares compounds with Rpn11 block | recombinant MMP-2, FRET peptide cleavage fluorescence | inhibition, % at 20 µM | 4% of 1,900 active;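 also: human MMP-2 activated beforehand with APMA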
Target sequence (P08253 whole entry, looked up): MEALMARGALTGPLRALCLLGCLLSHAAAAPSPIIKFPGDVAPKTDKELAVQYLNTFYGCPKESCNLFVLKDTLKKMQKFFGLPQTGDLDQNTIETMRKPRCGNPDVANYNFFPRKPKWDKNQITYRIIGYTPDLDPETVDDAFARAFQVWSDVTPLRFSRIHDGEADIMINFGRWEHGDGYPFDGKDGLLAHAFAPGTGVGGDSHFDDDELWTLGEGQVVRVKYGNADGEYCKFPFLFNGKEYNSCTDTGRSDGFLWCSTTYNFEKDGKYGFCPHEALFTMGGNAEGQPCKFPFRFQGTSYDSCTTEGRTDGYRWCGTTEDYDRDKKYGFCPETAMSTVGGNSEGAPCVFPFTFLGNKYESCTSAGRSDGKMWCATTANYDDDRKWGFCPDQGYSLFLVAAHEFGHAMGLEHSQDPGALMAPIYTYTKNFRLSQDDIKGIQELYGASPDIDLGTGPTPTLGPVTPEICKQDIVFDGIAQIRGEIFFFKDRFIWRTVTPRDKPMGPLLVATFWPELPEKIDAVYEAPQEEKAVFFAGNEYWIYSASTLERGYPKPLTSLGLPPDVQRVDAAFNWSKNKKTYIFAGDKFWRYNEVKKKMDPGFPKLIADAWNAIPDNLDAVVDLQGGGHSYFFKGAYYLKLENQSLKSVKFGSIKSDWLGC
Thrombin FP: bovine thrombin protease inhibition, confirmation, counter-screen for Rpn11 inhibitor project, biochemical, fluorescence polarization, single concentration. shares compounds with Rpn11 block. bovine thrombin cleavage of Ub4-pepOG. inhibition, % at 20 µM. 13% of 1,900 active. AID 602333, 2012;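 active = mean inhibition at least 40% at 20 µM, or signal 3 deviations below plate average, so some actives read negative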;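 also: plate controls were thrombin with DMSO for no effect and buffer wells lacking thrombin for full effect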
CSN deneddyl val: Csn5 deneddylation inhibitors, confirmation, biochemical, fluorescence polarization, single concentration, SCF-Nedd8OG substrate; shares compounds with CSN deneddyl inh; inhibition, % at 16.6 µM; AID 720654, 2013; Csn5 deneddylation of SCF-Nedd8OG, 90 min; 62% of 540 active; in the data active = inhibition above about 50%;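 also: 0% = DMSO with enzyme and 100% = no enzyme wells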
MMP-2 counter-2: MMP-2 protease inhibition counter-screen, confirmation, counter-screen for CSN deneddylation inhibitor project, biochemical, fluorescence, single concentration. shares compounds with CSN deneddyl inh. recombinant MMP-2, FRET substrate fluorescence, 60 min. inhibition, % at 16.6 µM. 33% of 540 active. AID 720655, 2013;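 active = corrected plate-normalized z-score of 5 or more, or -5 or less, or inhibition of 15% or more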;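 also: plate controls were DMSO wells with enzyme for no effect and buffer wells lacking MMP-2 for full effect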
Thrombin counter: counter-screen for CSN deneddylation inhibitors: bovine thrombin inhibition. shares compounds with CSN deneddyl inh. bovine thrombin cleavage of Ub4-pepOG, fluorescence polarization. inhibition, % at 16.6 µM. 49% of 540 active. AID 720656;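 active = inhibition at or above a set limit, with a fluorescence interference ratio between 0.5 and a set maximum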
Active calls of the source: *; nt = not tested or not shown. Rule as the data show it, unless noted: active = inhibition above about 40%; inactive = the rest.

SMILES | HNF4A DNA FP | Rpn11 block | CSN deneddyl inh | SENP1 FRET inh | ATG4B inh | TPT1 inhibitor | PLA2 ctr | CSN deneddyl val | MMP-2 counter-2 | Thrombin counter | others
COC(=O)c1cn(CC(C)n2c(=O)c3ccccc3n2Cc2cc(C(C)C)no2)nn1 (stereo not given) | 2 | nt | 2 | 1 | nt | nt | nt | nt | nt | nt
CCCCCCOC(=O)c1ccc(N)cc1 | -3 | 3 | 2 | -2 | -4 | -3 | nt | nt | nt | nt
O=C(c1[nH]c(C(F)(F)F)nc1-c1ccccc1)N1CCN(c2c(Cl)cncc2Cl)CC1 | -1 | -11 | 1 | 2 | nt | nt | nt | nt | nt | nt
COc1cc([N+](=O)[O-])cc(/C=C2/SC(=S)N(Cc3ccccc3)C2=O)c1O | 42* | 61* | 40* | 79* | 49* | 0 | 75* | nt | -1 | 44* | Rpn11 confirm=64*;MMP-2 counter-1=55*;Thrombin FP=36
Cc1cccc(NC(=S)NNC(=O)c2cccc([N+](=O)[O-])c2)c1 | 5 | -3 | -1 | 2 | 28 | -3 | nt | nt | nt | nt
COc1ccccc1Nc1cc2cc(Br)ccc2c(=O)[nH]1 | 4 | 3 | 53* | -76 | 66* | 8 | 5 | 70* | 10 | -25
Cc1ccc(S(=O)(=O)/N=C2/NC(=O)/C(=C\c3cc(Br)cc(Br)c3O)S2)cc1 | 80* | nt | 147* | 89 | 73* | nt | 60* | -72 | -80* | -84
Nc1ccc2c(c1)C(=O)C(=O)c1ccccc1-2 | 2 | 0 | 51* | 5 | 78* | 3 | 11 | nt | 5 | -26 | ATG4B confirm=27
O=C1NC(=S)S/C1=C\c1cc(Cl)cc(Cl)c1O | 28 | nt | 45* | 92 | 62* | nt | 36 | 54* | -3 | 56* | ATG4B confirm=40*
C/C(=N/Nc1ccc([N+](=O)[O-])cc1)c1c[nH]c2ccccc12 | 70* | nt | 43* | -19 | 46* | nt | 50 | 69* | 3 | 22*
